Source: ChEMBL document CHEMBL1137373 (J Med Chem, 2006)
Blank lines part the entries; values can stand above or below the compound they belong to.

How the values were obtained:
[1] = biological target: T1, Amyloid-beta precursor protein (Homo sapiens, UniProt P05067); assay: Displacement of [125I]IMPY from beta amyloid protein 40
[2] = biological target: T1, Amyloid-beta precursor protein; assay: Displacement of [125I]IMSB from beta amyloid protein 40
Rattus norvegicus = species: Rattus norvegicus; assay: Increase in bioavailability in rat in presence of piperine at 1 to 2 hrs; format: ADME, organism-based; conditions: in vivo
Homo sapiens = species: Homo sapiens; assay: Increase in bioavailability in human in presence of piperine after 45 mins; format: ADME, organism-based; conditions: in vivo, 0.75 h
Mus musculus [3] = assay: Stability in iv dosed ICR mouse blood after 60 mins; format: ADME, organism-based; conditions: in vivo, 1 h
Outline: (§1)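 Male ICR mice (25-30 g) given 18F radioligand (14.8 MBq/mouse) by tail vein, killed at 2, 30 and 60 min. Blood and whole brain homogenized in 1 mL chilled absolute ethanol, centrifuged 3000 rpm 3 min. Supernatant analysed by radio-TLC (20:1 CH2Cl2-CH3OH and 1:1:0.01 CH2Cl2-CH3OH-triethylamine) for percent parent radioligand.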

[4] = Partition coefficient, log P of the compound; format: physicochemical; conditions: octanol/water
Outline: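 Radioligand added to octanol/water (600 µL each), vortexed 3 min, centrifuged 2000 rpm 5 min. Aliquots of both layers counted, repartitioned until consistent. Run in triplicate. Log P taken as log of octanol/water cpm ratio.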

Mus musculus [5] = assay: Biodistribution in blood of iv dosed piperine-treated ICR mouse after 60 mins; format: ADME, organism-based; conditions: in vivo, 1 h
Outline: (§2)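 Male ICR mice (25-30 g, four per time point) given radioligand mixed with piperine (2 mg/kg) in 0.2 mL 10% ethanol-saline by tail vein, 1.85 MBq for the 18F tracer. Killed at 2, 30, 60 or 120 min. Blood and organs removed, weighed and gamma-counted. Data given as % injected dose per gram tissue.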

Mus musculus [6] = assay: Stability in iv dosed ICR mouse brain after 60 mins; format: ADME, organism-based; conditions: in vivo, 1 h; outline: as §1
Mus musculus [7] = assay: Biodistribution in muscle of iv dosed ICR mouse after 60 mins; format: ADME, organism-based, Muscle tissue; conditions: in vivo, 1 h
Outline: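 Male ICR mice (25-30 g, four per time point) injected by tail vein with radioligand (0.74 MBq 125I or 1.85 MBq 18F) in 0.2 mL 10% ethanol-saline. Sacrificed at 2, 30, 60 or 120 min. Blood, organs, muscle and thyroid or bone weighed and counted in a gamma counter. Expressed as % injected dose per gram.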

Mus musculus [8] = assay: Biodistribution in spleen of iv dosed piperine-treated ICR mouse after 60 mins; format: ADME, organism-based; conditions: in vivo, 1 h; outline: as §2
Mus musculus [9] = assay: Biodistribution in brain of iv dosed piperine-treated ICR mouse after 2 mins; format: ADME, organism-based; conditions: in vivo; outline: as §2
Mus musculus [10] = assay: Biodistribution in kidney of iv dosed piperine-treated ICR mouse after 2 mins; format: ADME, organism-based; conditions: in vivo; outline: as §2

T1 sequence (P05067 whole entry): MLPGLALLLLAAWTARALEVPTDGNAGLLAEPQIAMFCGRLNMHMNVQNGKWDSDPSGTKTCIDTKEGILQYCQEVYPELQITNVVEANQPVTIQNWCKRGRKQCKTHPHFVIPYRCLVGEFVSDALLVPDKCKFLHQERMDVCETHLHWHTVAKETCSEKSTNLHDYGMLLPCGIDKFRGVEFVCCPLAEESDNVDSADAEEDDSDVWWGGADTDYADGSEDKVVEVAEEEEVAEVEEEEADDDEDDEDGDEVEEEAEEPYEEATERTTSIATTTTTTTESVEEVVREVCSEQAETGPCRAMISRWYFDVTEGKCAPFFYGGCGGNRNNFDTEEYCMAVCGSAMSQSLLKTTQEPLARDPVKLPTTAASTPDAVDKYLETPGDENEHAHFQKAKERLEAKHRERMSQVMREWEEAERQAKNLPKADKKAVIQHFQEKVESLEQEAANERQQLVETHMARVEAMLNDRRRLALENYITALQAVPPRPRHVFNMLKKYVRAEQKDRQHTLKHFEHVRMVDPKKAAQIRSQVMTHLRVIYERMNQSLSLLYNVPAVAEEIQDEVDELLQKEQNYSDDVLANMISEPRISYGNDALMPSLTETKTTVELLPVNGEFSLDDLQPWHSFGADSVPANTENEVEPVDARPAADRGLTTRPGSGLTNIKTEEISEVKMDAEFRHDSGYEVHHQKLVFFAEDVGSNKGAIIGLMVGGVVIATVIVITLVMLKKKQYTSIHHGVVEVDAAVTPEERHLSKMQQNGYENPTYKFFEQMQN

SMILES: COc1cc(/C=C/C(O)=C/C(C)=O)ccc1OCCF
Ki [1]: 958 nM

SMILES: COc1cc(/C=C/C(O)=C/C(=O)/C=C/c2ccc(OCCCF)c(OC)c2)ccc1O
Ki [2]: 0.07 nM

SMILES: COc1cc(/C=C/C(C)=O)ccc1OCCF
Ki [1]: 233 nM

SMILES: COc1cc(/C=C/C(=O)CC(=O)/C=C/c2ccc(O)c(OC)c2)ccc1O [CURCUMIN]
Bioavailability Increase (Rattus norvegicus): 154%
Bioavailability Increase (Homo sapiens): 2000%

SMILES: COc1cc(/C=C/C(O)=C/C(=O)/C=C/c2ccc(OCCC[18F])c(OC)c2)ccc1O
Activity (Mus musculus [3]): Not Active
logP [4]: 1.84
Drug uptake (Mus musculus [5]): 0.82 % ID/g
Activity (Mus musculus [6]): Active
Drug uptake (Mus musculus [7]): 0.27 % ID/g
Drug uptake (Mus musculus [8]): 41.07 % ID/g
Drug uptake (Mus musculus [9]): 0.77 % ID/g
Drug uptake (Mus musculus [10]): 8.69 % ID/g

SMILES: COc1cc(/C=C/C(O)=C/C(C)=O)ccc1OCCCF
Ki [1]: 316 nM

SMILES: COc1cc(/C=C/C(O)=C/C(=O)/C=C/c2cc([125I])c(O)c(OC)c2)ccc1O
logP [4]: 0.94

SMILES: COc1cc(/C=C/C(C)=O)ccc1OCCCF
Ki [1]: 839 nM

SMILES: O=C(O)c1cc(/N=N/c2ccc(-c3ccc(/N=N/c4ccc(O)c(C(=O)O)c4)cc3)cc2)ccc1O [CHRYSAMINE G]
Ki [2]: 0.16 nM

Next, values leading:

Ki [2]: 9.37 nM
SMILES: COc1cc(/C=C/C(O)=C/C(=O)/C=C/c2cc(I)c(O)c(OC)c2)ccc1O

Ki [2]: 20 nM
Ki [1]: 36.6 nM
SMILES: COc1cc(/C=C/C(C)=O)cc(I)c1O

Ki [1]: 24.9 nM
SMILES: COc1cc(/C=C/C(O)=C/C(C)=O)cc(I)c1O

logP [4]: 1.35
Drug uptake (Mus musculus [7]): 0.26 % ID/g
SMILES: COc1cc(/C=C/C(O)=C/C(C)=O)cc([125I])c1O
